Source: PubChem
This is one part of a sample in which hits are shown more often than they occur.
GASC1 inh = KDM4C (human) demethylase inhibition. Q9H3R0. 96,000 tested, 0.15% active. inhibition, % at 12.5 µM. GST-KDM4C 2-372, H3K9me3 peptide, LANCE TR-FRET;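 active = mean replicate inhibition above about 25%, with at least 55% of replicates also reaching it, limit read from the data, passing the limit was not always enough; inconclusive = only one of those two conditions met; inactive = neither condition met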
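Compound: one test concentration per compound; Material: GST-GASC-1 enzyme fragment 2-372; Amount: GASC-1 enzyme at 10 nM final in reaction; Also added: H3K9me3 peptide substrate, Fe(II), 2-oxoglutarate; Technique: LANCE TR-FRET; Times: 30 min demethylation and 1 h detection at room temperature.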
T cruzi growth-1 = blocks T. cruzi growth in NIH3T3 culture; T. cruzi beta-gal in NIH3T3, GalScreen luminescence, 90 h; inhibition, % at 8.34 µM; 77,000 tested, 5.9% active;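 active = mean inhibition above about 93%, with at least 55% of replicates each passing it, limit read from the data, passing the limit was not always enough; inconclusive = only one of those two conditions holds; inactive = neither condition holds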
IDH1 R132H inh = blocks human IDH1 R132H reductase activity | diaphorase/resazurin fluorescence, 60 min | inhibition, % at 10 µM | 70,000 tested, 0.18% active | AID 624101; in the data active = inhibition above about 34%; inconclusive = no clear call, values can overlap the other calls; inactive = below about 11%
Target sequence (O75874 whole entry R132H): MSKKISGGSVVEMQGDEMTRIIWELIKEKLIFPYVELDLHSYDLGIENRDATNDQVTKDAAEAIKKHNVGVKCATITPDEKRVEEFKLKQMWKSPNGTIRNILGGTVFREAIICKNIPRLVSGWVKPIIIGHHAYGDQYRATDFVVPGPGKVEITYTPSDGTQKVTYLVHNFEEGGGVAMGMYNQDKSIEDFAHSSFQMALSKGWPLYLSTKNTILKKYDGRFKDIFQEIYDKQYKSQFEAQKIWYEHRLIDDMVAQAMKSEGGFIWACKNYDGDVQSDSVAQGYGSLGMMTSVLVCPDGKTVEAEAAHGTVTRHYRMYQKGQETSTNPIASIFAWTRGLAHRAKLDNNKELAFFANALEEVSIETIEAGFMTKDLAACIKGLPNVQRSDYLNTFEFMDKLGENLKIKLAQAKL
T cruzi growth-2 = blocks T. cruzi growth in NIH3T3 host cells. inhibition, % at 8.35 µM. shares compounds with T cruzi growth-1. AID 651739. 5,600 tested, 72% active. T. cruzi beta-gal in NIH3T3, GalScreen luminescence, 90 h;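 active = mean replicate inhibition above about 95% and at least 55% of replicates individually reaching it, limit read from the data; inconclusive = only one of the two criteria is met; inactive = neither criterion is met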
T cruzi growth-3 = Trypanosoma cruzi proliferation inhibition; 5,600 tested, 21% active; T. cruzi beta-gal in NIH3T3, GalScreen luminescence, 90 h; inhibition, % at 2.09 µM; shares compounds with T cruzi growth-1;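 active = mean inhibition above about 95%, with at least 55% of replicates also reaching it, limit read from the data; inconclusive = meets just one of the two conditions; inactive = meets neither condition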
NIH3T3 tox = NIH/3T3 (mouse) viability loss; shares compounds with T cruzi growth-1; NIH/3T3 viability, CellTiter-Glo ATP luminescence, 90 h; cytotoxicity (signal decrease), % at 8.35 µM; 5,600 tested, 14% active;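 active = mean signal decrease across replicates above about 35% based on untreated-well scatter, with enough replicates individually passing, limit read from the data; inconclusive = no rule stated though some were filed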
NIH3T3 tox 2 = NIH/3T3 (mouse) viability loss. shares compounds with T cruzi growth-1. NIH/3T3 viability, CellTiter-Glo ATP luminescence, 90 h. inhibition, % at 24.9 µM. 5,600 tested, 56% active. AID 651744;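 active = mean loss of cell viability signal at or above a set limit, and enough replicates individually reaching it; inconclusive = meets only the mean limit or only the replicate share; inactive = meets neither condition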
Numbers stand for hits; . = inactive; ? = inconclusive; / = no result shown.

SMILES	GASC1 inh	T cruzi growth-1	IDH1 R132H inh	T cruzi growth-2	T cruzi growth-3	NIH3T3 tox	NIH3T3 tox 2
CCOc1ccc(C(C)=O)cc1CSc1nc(C)cc(=O)[nH]1	/	/	.	/	/	/	/
Cc1ccc(-c2ccc([C@@H]3[C@@H](CO)N4CCCCN(C(=O)c5ccc(F)cc5)C[C@H]34)cc2)cc1	.	104.3	/	107.7	.	.	103.7
CC1(C)COC(CCC/C=N/NC(=O)c2ccccn2)OC1	/	/	.	/	/	/	/
C[C@@H]1CCCCO[C@@H](CN(C)S(=O)(=O)c2ccc(F)cc2)[C@@H](C)CN([C@@H](C)CO)C(=O)c2cc(NC(=O)C3CCCCC3)ccc2O1	.	.	.	/	/	/	/
COc1ccc(CN(C)C[C@@H]2OCCCC[C@@H](C)Oc3ccc(NC(=O)Nc4ccc(OC)cc4)cc3C(=O)N([C@H](C)CO)C[C@H]2C)cc1	/	.	/	/	/	/	/
O=C(C1CCC1)N1CCCCN2[C@H](C1)[C@@H](c1ccc(C#CC3(O)CCCC3)cc1)[C@@H]2CO	.	.	/	/	/	/	/
COc1ccc(S(=O)(=O)N2CC[C@@H]3[C@H]2c2cc(C#Cc4cccnc4)ccc2N[C@@H]3CO)cc1	.	.	/	/	/	/	/
CS(=O)(=O)N1[C@@H](C#N)[C@H](c2ccc(C#CC3CC3)cc2)[C@@H]1CO	.	.	/	/	/	/	/
CCN1[C@@H]2c3ccc(-c4ccc(F)cc4)c(=O)n3C[C@@H]2[C@@H](CO)[C@@H]1C(=O)NC1CCC1	.	/	/	/	/	/	/
C[C@@H]1CCCCO[C@H](CN(C)Cc2ccccc2)[C@H](C)CN([C@@H](C)CO)C(=O)c2cc(NS(=O)(=O)c3ccc(Cl)cc3)ccc2O1	.	102	.	.	.	.	103
O=C1C(=O)N(Cc2ccco2)C(c2cccnc2)C1C(=O)c1cc2ccccc2o1 (stereo not given)	/	/	.	/	/	/	/
Cc1cc(N(CC(=O)Nc2ccc(Cl)cc2C)S(C)(=O)=O)ccc1Br	/	/	.	/	/	/	/
O=C(Nc1ccncc1)Nc1c(Cl)cc(Cl)cc1Cl	/	/	.	/	/	/	/
COC(=O)c1cc(O)cc(OC)c1Oc1cc(C)cc(O)c1C(=O)OC	/	/	.	/	/	/	/
CC(C)CC#Cc1ccc([C@@H]2[C@@H](CO)N3CCCCN(S(=O)(=O)c4ccc(F)cc4)C[C@H]23)cc1	.	.	/	/	/	/	/
Cc1ccc(S(=O)(=O)N2CC[C@H]3[C@H](CO)Nc4ccc(-c5ccccc5F)cc4[C@H]32)cc1	.	?	/	103	.	46	85
C[C@@H]1CCCCO[C@H](CN(C)C(=O)Nc2ccccc2)[C@@H](C)CN([C@H](C)CO)C(=O)c2cc(NS(=O)(=O)c3ccc(Cl)cc3)ccc2O1	.	.	.	/	/	/	/
C[C@@H]1CN([C@@H](C)CO)C(=O)c2cccc(NC(=O)c3ccc(-c4nccs4)cc3)c2O[C@H]1CN(C)C(=O)Nc1ccc(C(F)(F)F)cc1	.	120	/	.	.	.	70
CCC(=O)N1CCCCN2[C@H](CO)[C@H](c3ccc(C#Cc4ccccc4F)cc3)[C@H]2C1	.	.	/	/	/	/	/
N#Cc1c(NC(=O)c2ccc(COc3ccccc3Cl)o2)sc2c1CCCC2	/	/	.	/	/	/	/
CC(C)CC#Cc1ccc2c(c1)O[C@@H](CN(C)Cc1ccccn1)[C@H](C)CN([C@H](C)CO)S2(=O)=O	.	123	.	104	.	.	105
CC(C)CC#Cc1ccc2c(c1)O[C@@H](CN(C)C(=O)c1cccc(F)c1)[C@H](C)CN([C@@H](C)CO)S2(=O)=O	.	124	.	103	110	62	105
C[C@H](CO)N1C[C@H](C)[C@@H](CN(C)C(=O)Cc2ccccn2)Oc2cc(C#Cc3ccccc3)ccc2S1(=O)=O	.	.	.	/	/	/	/
OC[C@H]1[C@H](c2ccc(-c3ccccc3F)cc2)[C@@H]2CN(Cc3cccnc3)CCCCN12	.	.	/	/	/	/	/
O=C(CSc1n[nH]c(-c2ccccc2Cl)n1)c1ccc(O)c(O)c1	/	/	.	/	/	/	/
SMILES	GASC1 inh	T cruzi growth-1	IDH1 R132H inh	T cruzi growth-2	T cruzi growth-3	NIH3T3 tox	NIH3T3 tox 2
CC(C)C#Cc1ccc([C@@H]2[C@H]3CN(S(=O)(=O)Cc4ccccc4)CCCCN3[C@H]2CO)cc1	.	101	/	98	.	.	106
C[C@H](CO)N1C[C@H](C)[C@H](CN(C)S(=O)(=O)c2ccc(F)cc2)Oc2cc(C3=CCCC3)ccc2S1(=O)=O	.	117.8	.	107.7	.	37.0	24.0
Cc1cc(-c2ccccc2)nc(SCC(=O)Nc2ccc(I)cc2)n1	/	/	.	/	/	/	/
CC(C)NC(=O)Nc1ccc2c(c1)C(=O)N([C@@H](C)CO)C[C@@H](C)[C@H](CN(C)Cc1ccc3c(c1)OCO3)OCCCC[C@@H](C)O2	.	.	/	/	/	/	/
COc1ccc(S(=O)(=O)N(C)C[C@H]2Oc3cc(C#CC4CCCCC4)ccc3S(=O)(=O)N([C@@H](C)CO)C[C@@H]2C)cc1	.	.	/	/	/	/	/
C[C@@H]1CN([C@@H](C)CO)C(=O)c2cc(C#Cc3ccccc3F)cnc2O[C@@H]1CN(C)C(=O)Cc1ccccc1	.	.	.	/	/	/	/
COc1ccc(-n2c(SCC(=O)Nc3ccc(Cl)cc3C)nnc2-c2ccccc2F)cc1	/	/	.	/	/	/	/
COc1ccc(NC(=O)Nc2cccc3c2O[C@@H](CN(C)Cc2ccc(Cl)c(Cl)c2)[C@H](C)CN([C@H](C)CO)C3=O)cc1	.	109	/	106	107	.	56
C[C@H](CO)N1C[C@H](C)[C@H](CN(C)Cc2ccccc2)OCCCC[C@H](C)Oc2ccc(NC(=O)Nc3ccc(F)cc3)cc2C1=O	.	?	/	96.9	113.7	.	104.3
C[C@H]1CN([C@@H](C)CO)C(=O)c2cccc(NS(=O)(=O)c3cn(C)cn3)c2O[C@H]1CN(C)Cc1ccc(C(=O)O)cc1	.	.	/	/	/	/	/
Cc1ccc(-c2nc3c(c(SCC(=O)Nc4cccc(C(F)(F)F)c4)n2)COC(C)(C)C3)cc1	/	/	.	/	/	/	/
COc1cc(-c2nnc(SCC(=O)c3cccc([N+](=O)[O-])c3)n2-c2ccccc2)cc(OC)c1OC	/	/	.	/	/	/	/
O=C(COc1ccc2ccccc2c1Br)Nc1ccccc1C(=O)N1CCCCC1	/	/	.	/	/	/	/
COc1ccc(N(C(C)C(=O)Nc2cc(Cl)ccc2C)S(C)(=O)=O)cc1 (stereo not given)	/	/	.	/	/	/	/
O=S(=O)(Cc1ccccc1)N1CCCCN2[C@H](CO)[C@H](c3ccc(-c4ccccc4)cc3)[C@H]2C1	.	106	/	98	.	54	104
O=C1/C(=C/c2cn[nH]c2-c2ccc(F)cc2)CS/C1=C\c1cn[nH]c1-c1ccc(F)cc1	/	/	.	/	/	/	/
COC(=O)c1ccccc1NC(=O)Cn1ccc([N+](=O)[O-])n1	/	/	.	/	/	/	/
C[C@H]1CN([C@@H](C)CO)C(=O)c2cccc(NC(=O)Nc3ccc(F)cc3)c2O[C@H]1CN(C)Cc1ccc(Oc2ccccc2)cc1	.	.	/	/	/	/	/
